Converted amounts (≈) assume the structure as drawn.
How the values were obtained:
Assay type in all cases: functional
Acinetobacter baumannii [1] = test: Antibacterial activity against imipenem-susceptible Acinetobacter baumannii ab3 by broth dilution method
Procedure, shortened: (§1)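 Clinical isolates were collected at three Taiwan hospitals (1993–2003) and grown in tryptic soy broth at 37°C for 18 h. MIC by broth dilution following CLSI recommendations.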

Acinetobacter baumannii [2] = test: Antibacterial activity against imipenem-resistant Acinetobacter baumannii abh29 by broth dilution method; procedure, shortened: as §1
Acinetobacter baumannii [3] = test: Antibacterial activity against imipenem-resistant Acinetobacter baumannii abh37 by broth dilution method; procedure, shortened: as §1
Acinetobacter baumannii [4] = test: Antibacterial activity against imipenem-resistant Acinetobacter baumannii ab1265 by broth dilution method; procedure, shortened: as §1
Acinetobacter baumannii [5] = test: Antibacterial activity against imipenem-resistant Acinetobacter baumannii abh36 by broth dilution method; procedure, shortened: as §1
Acinetobacter baumannii [6] = test: Antibacterial activity against imipenem-resistant Acinetobacter baumannii abh20 by broth dilution method; procedure, shortened: as §1
Acinetobacter baumannii [7] = test: Antibacterial activity against imipenem-resistant Acinetobacter baumannii abh9 by broth dilution method; procedure, shortened: as §1
Acinetobacter baumannii [8] = test: Antibacterial activity against imipenem-resistant Acinetobacter baumannii abh14 by broth dilution method; procedure, shortened: as §1
Acinetobacter baumannii [9] = test: Antibacterial activity against imipenem-susceptible Acinetobacter baumannii ab4 by broth dilution method; procedure, shortened: as §1
Acinetobacter baumannii [10] = test: Antibacterial activity against imipenem-susceptible Acinetobacter baumannii ab1254 by broth dilution method; procedure, shortened: as §1
Acinetobacter baumannii [11] = test: Antibacterial activity against imipenem-resistant Acinetobacter baumannii ab1266 by broth dilution method; procedure, shortened: as §1
Acinetobacter baumannii [12] = test: Antibacterial activity against imipenem-susceptible Acinetobacter baumannii ab20 by broth dilution method; procedure, shortened: as §1
Acinetobacter baumannii [13] = test: Antibacterial activity against imipenem-resistant Acinetobacter baumannii abh26 by broth dilution method; procedure, shortened: as §1
Acinetobacter baumannii [14] = test: Antibacterial activity against imipenem-resistant Acinetobacter baumannii abh13 by broth dilution method; procedure, shortened: as §1
Acinetobacter baumannii [15] = test: Antibacterial activity against imipenem-intermediate Acinetobacter baumannii ab1297 by broth dilution method
Procedure, shortened: (§2)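 Clinical A. baumannii isolates collected at three Taiwanese hospitals, routinely grown in tryptic soy broth at 37°C for 18 h. MICs (μg ml⁻¹) were determined by broth dilution following CLSI recommendations, or by Etest strips following the manufacturer's instructions.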

Acinetobacter baumannii [16] = test: Antibacterial activity against imipenem-susceptible Acinetobacter baumannii ab1308 by broth dilution method; procedure, shortened: as §2
Acinetobacter baumannii [17] = test: Antibacterial activity against imipenem-resistant Acinetobacter baumannii abh11 by broth dilution method; procedure, shortened: as §1
Acinetobacter baumannii [18] = test: Antibacterial activity against imipenem-resistant Acinetobacter baumannii abh18 by broth dilution method; procedure, shortened: as §1
Acinetobacter baumannii [19] = test: Antibacterial activity against imipenem-susceptible Acinetobacter baumannii ab8 by broth dilution method; procedure, shortened: as §1
Acinetobacter baumannii [20] = test: Antibacterial activity against imipenem-resistant Acinetobacter baumannii abh17 by broth dilution method; procedure, shortened: as §1
Acinetobacter baumannii [21] = test: Antibacterial activity against imipenem-susceptible Acinetobacter baumannii ab1316 by broth dilution method; procedure, shortened: as §2
Acinetobacter baumannii [22] = test: Antibacterial activity against imipenem-resistant Acinetobacter baumannii abh39 by broth dilution method; procedure, shortened: as §1
Acinetobacter baumannii [23] = test: Antibacterial activity against imipenem-susceptible Acinetobacter baumannii ab12 by broth dilution method; procedure, shortened: as §1
Acinetobacter baumannii [24] = test: Antibacterial activity against imipenem-susceptible Acinetobacter baumannii ATCC 19606 by broth dilution method; conditions: ATCC 19606 = CIP 70.34 = JCM 6841

Question: How did the MIC (Acinetobacter baumannii [1]) turn out when `CC(C)(O/N=C(\C(=O)N[C@@H]1C(=O)N2C(C(=O)[O-])=C(C[n+]3ccccc3)CS[C@H]12)c1csc(N)n1)C(=O)O` [CEFTAZIDIME] was run?
Answer: 48 µg/mL (≈ 87.8 µM)

Question: And the MIC (Acinetobacter baumannii [2])?
Answer: > 256 µg/mL

Question: And the MIC (Acinetobacter baumannii [3])?
Answer: > 256 µg/mL

Question: And the MIC (Acinetobacter baumannii [4])?
Answer: > 256 µg/mL

Question: And the MIC (Acinetobacter baumannii [5])?
Answer: > 256 µg/mL

Question: What about the MIC (Acinetobacter baumannii [6]) of the same compound?
Answer: > 256 µg/mL

Question: What about the MIC (Acinetobacter baumannii [7]) of the same compound?
Answer: > 256 µg/mL

Question: And the MIC (Acinetobacter baumannii [8])?
Answer: > 256 µg/mL

Question: What about the MIC (Acinetobacter baumannii [9]) of the same compound?
Answer: 32 µg/mL (≈ 58.5 µM)

Question: What about the MIC (Acinetobacter baumannii [10]) of the same compound?
Answer: > 256 µg/mL

Question: And the MIC (Acinetobacter baumannii [11])?
Answer: > 256 µg/mL

Question: What about the MIC (Acinetobacter baumannii [12]) of the same compound?
Answer: 24 µg/mL (≈ 43.9 µM)

Question: And the MIC (Acinetobacter baumannii [13])?
Answer: > 256 µg/mL

Question: What about the MIC (Acinetobacter baumannii [14]) of the same compound?
Answer: > 256 µg/mL

Question: And the MIC (Acinetobacter baumannii [15])?
Answer: > 256 µg/mL

Question: And the MIC (Acinetobacter baumannii [16])?
Answer: > 256 µg/mL

Question: And the MIC (Acinetobacter baumannii [17])?
Answer: > 256 µg/mL

Question: And the MIC (Acinetobacter baumannii [18])?
Answer: > 256 µg/mL

Question: What about the MIC (Acinetobacter baumannii [19]) of the same compound?
Answer: 48 µg/mL (≈ 87.8 µM)

Question: And the MIC (Acinetobacter baumannii [20])?
Answer: > 256 µg/mL

Question: And the MIC (Acinetobacter baumannii [21])?
Answer: > 256 µg/mL

Question: What about the MIC (Acinetobacter baumannii [22]) of the same compound?
Answer: > 256 µg/mL

Question: And the MIC (Acinetobacter baumannii [23])?
Answer: 48 µg/mL (≈ 87.8 µM)

Question: With `CCN1CCN(C(=O)N[C@@H](C(=O)N[C@@H]2C(=O)N3[C@@H]2SC(C)(C)[C@@H]3C(=O)O)c2ccccc2)C(=O)C1=O` [PIPERACILLIN] as the compound, how does the MIC (Acinetobacter baumannii [1]) read?
Answer: > 256 µg/mL

Question: What about the MIC (Acinetobacter baumannii [2]) of the same compound?
Answer: > 256 µg/mL

Question: And the MIC (Acinetobacter baumannii [3])?
Answer: > 256 µg/mL

Question: And the MIC (Acinetobacter baumannii [4])?
Answer: > 256 µg/mL

Question: What about the MIC (Acinetobacter baumannii [5]) of the same compound?
Answer: > 256 µg/mL

Question: And the MIC (Acinetobacter baumannii [6])?
Answer: > 256 µg/mL

Question: What about the MIC (Acinetobacter baumannii [7]) of the same compound?
Answer: > 256 µg/mL

Question: What about the MIC (Acinetobacter baumannii [8]) of the same compound?
Answer: > 256 µg/mL

Question: And the MIC (Acinetobacter baumannii [9])?
Answer: > 256 µg/mL

Question: What about the MIC (Acinetobacter baumannii [10]) of the same compound?
Answer: > 256 µg/mL

Question: What about the MIC (Acinetobacter baumannii [11]) of the same compound?
Answer: > 256 µg/mL

Question: What about the MIC (Acinetobacter baumannii [12]) of the same compound?
Answer: > 256 µg/mL

Question: And the MIC (Acinetobacter baumannii [13])?
Answer: > 256 µg/mL

Question: And the MIC (Acinetobacter baumannii [14])?
Answer: > 256 µg/mL

Question: And the MIC (Acinetobacter baumannii [15])?
Answer: > 256 µg/mL

Question: What about the MIC (Acinetobacter baumannii [16]) of the same compound?
Answer: > 256 µg/mL

Question: What about the MIC (Acinetobacter baumannii [17]) of the same compound?
Answer: > 256 µg/mL

Question: And the MIC (Acinetobacter baumannii [18])?
Answer: > 256 µg/mL

Question: And the MIC (Acinetobacter baumannii [19])?
Answer: > 256 µg/mL

Question: And the MIC (Acinetobacter baumannii [20])?
Answer: > 256 µg/mL

Question: And the MIC (Acinetobacter baumannii [21])?
Answer: > 256 µg/mL

Question: And the MIC (Acinetobacter baumannii [22])?
Answer: > 256 µg/mL

Question: What about the MIC (Acinetobacter baumannii [23]) of the same compound?
Answer: > 256 µg/mL

Question: What does the source list for GENTAMICIN?
Answer: MIC (Acinetobacter baumannii [1]): 256 µg/mL; MIC (Acinetobacter baumannii [2]): > 256 µg/mL; MIC (Acinetobacter baumannii [3]): > 256 µg/mL; MIC (Acinetobacter baumannii [4]): > 256 µg/mL; MIC (Acinetobacter baumannii [5]): > 256 µg/mL; MIC (Acinetobacter baumannii [6]): > 256 µg/mL; MIC (Acinetobacter baumannii [7]): > 256 µg/mL; MIC (Acinetobacter baumannii [8]): > 256 µg/mL; MIC (Acinetobacter baumannii [9]): 256 µg/mL; MIC (Acinetobacter baumannii [10]): > 256 µg/mL; MIC (Acinetobacter baumannii [11]): > 256 µg/mL; MIC (Acinetobacter baumannii [12]): > 256 µg/mL; MIC (Acinetobacter baumannii [13]): > 256 µg/mL; MIC (Acinetobacter baumannii [14]): > 256 µg/mL; MIC (Acinetobacter baumannii [15]): > 256 µg/mL; MIC (Acinetobacter baumannii [16]): > 256 µg/mL; MIC (Acinetobacter baumannii [17]): > 256 µg/mL; MIC (Acinetobacter baumannii [18]): > 256 µg/mL; MIC (Acinetobacter baumannii [19]): > 256 µg/mL; MIC (Acinetobacter baumannii [20]): > 256 µg/mL; MIC (Acinetobacter baumannii [21]): > 256 µg/mL; MIC (Acinetobacter baumannii [22]): > 256 µg/mL; MIC (Acinetobacter baumannii [23]): > 256 µg/mL

Question: Which MIC (Acinetobacter baumannii [1]) does the source give for `CO/N=C(\C(=O)N[C@@H]1C(=O)N2C(C(=O)O)=C(COC(C)=O)CS[C@H]12)c1csc(N)n1` [CEFOTAXIME] here?
Answer: > 256 µg/mL

Question: What about the MIC (Acinetobacter baumannii [2]) of the same compound?
Answer: > 256 µg/mL

Question: And the MIC (Acinetobacter baumannii [3])?
Answer: > 256 µg/mL

Question: What about the MIC (Acinetobacter baumannii [4]) of the same compound?
Answer: > 256 µg/mL

Question: And the MIC (Acinetobacter baumannii [24])?
Answer: 16 µg/mL (≈ 35.1 µM)

Question: And the MIC (Acinetobacter baumannii [5])?
Answer: > 256 µg/mL

Question: What about the MIC (Acinetobacter baumannii [6]) of the same compound?
Answer: > 256 µg/mL

Question: And the MIC (Acinetobacter baumannii [7])?
Answer: > 256 µg/mL

Question: What about the MIC (Acinetobacter baumannii [8]) of the same compound?
Answer: > 256 µg/mL

Question: What about the MIC (Acinetobacter baumannii [9]) of the same compound?
Answer: > 256 µg/mL

Question: And the MIC (Acinetobacter baumannii [10])?
Answer: > 256 µg/mL

Question: What about the MIC (Acinetobacter baumannii [11]) of the same compound?
Answer: > 256 µg/mL

Question: And the MIC (Acinetobacter baumannii [12])?
Answer: > 256 µg/mL

Question: And the MIC (Acinetobacter baumannii [13])?
Answer: > 256 µg/mL

Question: And the MIC (Acinetobacter baumannii [14])?
Answer: > 256 µg/mL

Question: And the MIC (Acinetobacter baumannii [15])?
Answer: > 256 µg/mL

Question: What about the MIC (Acinetobacter baumannii [16]) of the same compound?
Answer: > 256 µg/mL

Question: What about the MIC (Acinetobacter baumannii [17]) of the same compound?
Answer: > 256 µg/mL

Question: And the MIC (Acinetobacter baumannii [18])?
Answer: > 256 µg/mL

Question: And the MIC (Acinetobacter baumannii [19])?
Answer: > 256 µg/mL

Question: What about the MIC (Acinetobacter baumannii [20]) of the same compound?
Answer: > 256 µg/mL

Question: And the MIC (Acinetobacter baumannii [21])?
Answer: > 256 µg/mL

Question: What about the MIC (Acinetobacter baumannii [22]) of the same compound?
Answer: > 256 µg/mL

Question: And the MIC (Acinetobacter baumannii [23])?
Answer: > 256 µg/mL
